From ChEMBL document CHEMBL1255227, “Novel pyridylmethylamines as highly selective 5-HT(1A) superagonists” (J Med Chem, 2010)

Columns and labels:
[1] = Displacement of [3H]WAY-100635 from 5-HT1A receptor in pig cortex membranes; type: cell membranes, Sus scrofa
[2] = target: T1, 5-hydroxytryptamine receptor 1A (Homo sapiens) (UniProt P08908); assay: Intrinsic activity at human 5-HT1A receptor expressed in CHO cells assessed as increase of serotonin-induced [35S]GTPgammaS binding relative to serotonin; type: functional, cell-based
T1 sequence (whole entry): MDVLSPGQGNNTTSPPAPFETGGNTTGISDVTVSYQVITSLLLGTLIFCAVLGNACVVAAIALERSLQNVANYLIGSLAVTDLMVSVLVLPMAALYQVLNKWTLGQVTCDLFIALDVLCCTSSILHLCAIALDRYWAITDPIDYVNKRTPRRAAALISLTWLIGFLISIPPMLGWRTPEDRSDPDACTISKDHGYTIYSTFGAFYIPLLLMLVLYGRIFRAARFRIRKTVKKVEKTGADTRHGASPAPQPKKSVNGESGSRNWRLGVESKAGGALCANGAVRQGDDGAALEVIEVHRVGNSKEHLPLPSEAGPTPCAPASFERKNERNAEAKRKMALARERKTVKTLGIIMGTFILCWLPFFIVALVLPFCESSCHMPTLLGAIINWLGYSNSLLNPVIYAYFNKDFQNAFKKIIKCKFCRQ
In short: (§1)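 Membranes from CHO cells stably expressing human 5-HT1A were incubated with 0.1 nM [35S]GTPγS and test compound at eight concentrations (0.01-10000 nM), in hexaduplicate. Values come from a mean curve of four experiments. Emax is expressed relative to the maximal serotonin effect.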

[3] = target: T2, 5-hydroxytryptamine receptor 1A (Homo sapiens, UniProt P08908); assay: Intrinsic activity at human 5-HT1A receptor expressed in CHO cells assessed as increase of serotonin-induced [35S]GTPgammaS binding; type: functional, cell-based; in short: as §1
T2 sequence (P08908 whole entry): T1 sequence (whole entry)

SMILES | Ki [1] [µM] | Emax [2] [%] | EC50 [3] [µM]
Cc1ccc(CNC[C@@]2(O)C[C@H]3CC[C@@H](C2)N3C(=O)c2ccccc2)nc1 (stereo in doubt; 34) [listing 1 of 2 here] |  | 113 | 
Cc1ccc(CNCC2(F)CCN(C(=O)c3ccc4[nH]ccc4c3)CC2)nc1 | 0.38 | 94 | 0.1
Cc1ccc(CNCC2(F)CCN(C(=O)c3cc4cc(Br)ccc4s3)CC2)nc1 | 0.22 |  | 
Cc1ccc(CNCC2(F)CCN(C(=O)C34CC5CC(CC(Br)(C5)C3)C4)CC2)nc1 | 0.12 |  | 
Cc1ccc(CNC[C@@]2(O)C[C@H]3CC[C@@H](C2)N3C(=O)c2ccccc2)nc1 (stereo in doubt; 38) [listing 1 of 2 here] | 0.063 |  | 
Cc1ccc(CNCC2(F)CCN(C(=O)c3ccoc3)CC2)nc1 | 0.182 | 99 | 0.24
Cc1ccc(CNCC2(F)CCN(C(=O)C34CC5CC(C)(CC(Br)(C5)C3)C4)CC2)nc1 (stereo not drawn) | 0.46 |  | 
Cc1ccc(CNCC2(F)CCN(C(=O)c3ccc(-c4ccccc4)s3)CC2)nc1 | 0.5 |  | 
Cc1ccc(CNCC2(F)CC3CCC(C2)N3C(=O)c2ccccc2)nc1 (stereo not drawn) | 0.34 |  | 
Cc1ccc(CNCC2(F)CCN(C(=O)c3ccc(-c4ccccc4)cc3)CC2)nc1 | 0.3 |  | 
Cc1ccc(CNCC2(F)CCN(C(=O)C34CC5CC(C)(CC(C)(C5)C3)C4)CC2)nc1 | 0.47 |  | 
Cc1ccc(CNC[C@@]2(O)C[C@H]3CCC[C@@H](C2)N3C(=O)c2ccccc2)nc1 (stereo in doubt; 43) | 1.6 |  | 
Cc1ccc(CNCC2(F)CCN(C(=O)c3ccc4[nH]cnc4c3)CC2)nc1 | 3.5 |  | 
Cc1ccc(CNCC2(F)CCN(C(=O)C3CCc4ccccc4C3)CC2)nc1 (stereo not drawn) | 0.16 |  | 
Cc1ccc(CNCC2(F)CCN(C(=O)C34CC5CC(CC(Cl)(C5)C3)C4)CC2)nc1 | 0.092 | 91 | 0.048
Cc1ccc(CNC[C@@]2(O)C[C@H]3CC[C@@H](C2)N3C(=O)c2ccccc2)nc1 (stereo in doubt; 38) [listing 2 of 2 here] |  | < 10 | 
Cc1ccc(CNCC2(F)CC3CCC(C2)N3C(=O)c2ccc(F)c(Cl)c2)nc1 (stereo not drawn) | 0.11 |  | 
Cc1ccc(CNCC2(F)CCN(C(=O)c3cc4ccccc4[te]3)CC2)nc1 | 0.051 | 46 | 0.036
Cc1ccc(CNCC2(F)CCN(C(=O)C34CC5CC(CC(O)(C5)C3)C4)CC2)nc1 | 1.3 | 90 | 0.6
Cc1ccc(CNC[C@@]2(O)C[C@H]3CCC[C@@H](C2)N3C(=O)c2ccccc2)nc1 (stereo in doubt; 41) | 0.15 |  | 
Cc1ccc(CNCC2(O)CC3CCC(C2)N3C(=O)c2ccsc2)nc1 (stereo not drawn) | 0.043 | 101 | 0.032
Cc1ccc(CNCC2(F)CCN(C(=O)c3cc4ccc3CCc3ccc(cc3)CC4)CC2)nc1 | 0.32 |  | 
Cc1ccc(CNCC2(F)CCN(C(=O)c3cc4ccccc4s3)CC2)nc1 | 0.19 | 116 | 0.24

SMILES | Ki [1] [µM] | Emax [2] [%] | EC50 [3] [µM]
Cc1ccc(CNCC2(F)CCN(C(=O)c3ccccc3-c3ccccc3)CC2)nc1 | 0.33 |  | 
Cc1ccc(CNCC2(F)CCN(C(=O)c3cccc(-c4ccccc4)c3)CC2)nc1 | 0.069 |  | 
Cc1ccc(CNCC2(F)CCN(C(=O)c3cc4ccccc4[nH]3)CC2)nc1 | 0.094 |  | 
Cc1ccc(CNCC2(F)CCN(C(=O)c3ccc(-c4cccs4)s3)CC2)nc1 | 0.42 |  | 
Cc1ccc(CNCC2(F)CC3CCC(C2)N3C(=O)c2ccsc2)nc1 (stereo not drawn) | 0.26 |  | 
Cc1ccc(CNCC2(F)CCN(C(=O)c3ccc[nH]3)CC2)nc1 | 0.66 |  | 
Cc1ccc(CNCC2(O)CC3CCC(C2)N3C(=O)c2ccc(F)c(Cl)c2)nc1 (stereo not drawn) | 0.017 | 121 | 0.018
Cc1ccc(CN(C)CC2(F)CCN(C(=O)c3ccc(F)c(Cl)c3)CC2)nc1 | 0.074 | 77 | 0.0086
Cc1ccc(CNCC2(F)CCN(C(=O)c3ccc4[nH]nnc4c3)CC2)nc1 | 0.91 |  | 
Cc1ccc(CNC[C@@]2(O)C[C@H]3CC[C@@H](C2)N3C(=O)c2ccccc2)nc1 (stereo in doubt; 34) [listing 2 of 2 here] | 0.1 |  | 0.27
COc1cscc1C(=O)N1CCC(F)(CNCc2ccc(C)cn2)CC1 | 0.056 | 93 | 0.099
Cc1ccc(CNCC2(F)CCN(C(=O)c3cc4ccccc4o3)CC2)nc1 | 0.064 | 87 | 0.034
Cc1ccc(CNCC2(O)CCN(C(=O)c3ccccc3)CC2)nc1 | 0.079 |  | 
Cc1ccc(CNCC2(O)CCN(C(=O)c3ccsc3)CC2)nc1 | 0.12 |  | 
Cc1ccc(CNCC2(F)CCN(C(=O)c3sccc3-n3cccc3)CC2)nc1 | 0.36 |  | 
Cc1ccc(CNCC2(F)CCN(C(=O)C34CC5CC(C3)CC(C(F)(F)C(F)C(F)(F)F)(C5)C4)CC2)nc1 (stereo not drawn) | 1.3 |  | 
Cc1ccc(CNCC2(F)CCN(C(=O)c3cc4ccsc4s3)CC2)nc1 | 0.046 | 103 | 0.039
Cc1ccc(CNCC2(F)CCN(C(=O)c3cc[nH]n3)CC2)nc1 | 0.91 |  | 
Cc1ccc(CNCC2(F)CCN(C(=O)c3ccc(-c4csc(C)n4)s3)CC2)nc1 | 0.45 |  | 
Cc1ccc(CNCC2(F)CCN(C(=O)c3cc4ccccn4n3)CC2)nc1 | 0.18 | 80 | 0.093
Cc1ccc(CNCC2(F)CCN(C(=O)c3ccc(-c4ccccn4)s3)CC2)nc1 | 0.47 |  | 
Cc1ccc(CNCC2(F)CCN(C(=O)c3cnn4ccccc34)CC2)nc1 | 0.093 | 96 | 0.31

The remaining lines, values ahead:

Ki [1] [µM] | Emax [2] [%] | EC50 [3] [µM] | SMILES
0.0089 |  |  | Cc1ccc(CNCC2(F)CCN(C(=O)c3cc(Br)c(Br)o3)CC2)nc1
0.017 | 98 | 0.011 | Cc1ccc(CNCC2(F)CCN(C(=O)C34CC5CC(CC(C5)C3)C4)CC2)nc1
0.014 | 104 | 0.042 | Cc1ccc(CNCC2(F)CCN(C(=O)c3ccc(C)s3)CC2)nc1
0.015 | 96 | 0.013 | Cc1ccc(CNCC2(F)CCN(C(=O)c3ccccc3)CC2)nc1
0.018 | 91 | 0.054 | CSc1ccc(C(=O)N2CCC(F)(CNCc3ccc(C)cn3)CC2)s1
0.026 |  |  | Cc1ccc(CNCC2(F)CCN(C(=O)c3coc(Br)c3)CC2)nc1
0.029 |  |  | CCC12CC3CC(C1)CC(C(=O)N1CCC(F)(CNCc4ccc(C)cn4)CC1)(C3)C2
0.032 | 102 | 0.063 | Cc1ccc(CNCC2(F)CCN(C(=O)c3sc(Br)c4c3OCCO4)CC2)nc1
0.016 |  |  | Cc1ccc(CNCC2(F)CCN(C(=O)c3ccsc3Br)CC2)nc1
0.025 | 99 | 0.03 | Cc1ccc(CNCC2(F)CCN(C(=O)c3sccc3Cl)CC2)nc1
0.02 | 104 | 0.086 | Cc1ccc(CNCC2(F)CCN(C(=O)c3scc4c3CCCC4)CC2)nc1
0.025 | 97 | 0.059 | Cc1ccc(CNCC2(F)CCN(C(=O)c3sc4sccc4c3Cl)CC2)nc1
0.021 | 101 | 0.046 | Cc1ccc(CNCC2(F)CCN(C(=O)c3ccc(Cl)s3)CC2)nc1
0.015 | 110 | 0.052 | Cc1ccc(CNCC2(F)CCN(C(=O)c3ccc4ccccc4c3)CC2)nc1
0.0048 |  |  | Cc1ccc(CNCC2(F)CCN(C(=O)c3cc(Br)c(Br)s3)CC2)nc1
0.019 | 95 | 0.03 | Cc1ccc(CNCC2(F)CCN(C(=O)c3ccc(Br)s3)CC2)nc1
0.032 | 104 | 0.02 | Cc1ccc(CNCC2(F)CCN(C(=O)c3sccc3Br)CC2)nc1
0.018 | 102 | 0.05 | COc1c(C(=O)N2CCC(F)(CNCc3ccc(C)cn3)CC2)csc1Cl
0.026 | 96 | 0.035 | Cc1ccc(CNCC2(F)CCN(C(=O)c3sccc3C)CC2)nc1
0.035 |  |  | Cc1ccc(CNCC2(F)CCN(C(=O)c3ccc(F)s3)CC2)nc1
0.027 | 95 | 0.012 | Cc1ccc(CNCC2(F)CCN(C(=O)c3ccsc3)CC2)nc1
0.037 | 100 | 0.13 | Cc1ccc(CNCC2(F)CCN(C(=O)c3cc4sccc4s3)CC2)nc1
0.019 | 96 | 0.026 | Cc1ccc(CNCC2(F)CCN(C(=O)C34CCCC(CCC3)C4)CC2)nc1
0.011 | 96 | 0.047 | Cc1ccc(CNCC2(F)CCN(C(=O)C34CC5CC(CC3C5)C4)CC2)nc1
0.0083 | 101 | 0.02 | Cc1ccc(CNCC2(F)CCN(C(=O)c3cc(C)cs3)CC2)nc1
0.011 | 109 | 0.0066 | Cc1ccc(CNCC2(O)CCN(C(=O)c3ccc(F)c(Cl)c3)CC2)nc1
0.017 | 95 | 0.062 | COc1c(C(=O)N2CCC(F)(CNCc3ccc(C)cn3)CC2)csc1Br
